Experiments:
[1] = Oral bioavailability in Sprague-Dawley rat at 2 mg/kg by LC-MS/MS analysis; type: ADME, organism-based; conditions: in vivo
[2] = AUC (0 to infinity) in Sprague-Dawley rat at 1 mg/kg, iv by LC-MS/MS analysis; type: ADME, organism-based; parameters: dose 1 mg/kg, route intravenous, time infinity; conditions: in vivo
[3] = Ratio of drug uptake in C57B16 mouse brain to plasma at 10 mg/kg, ip after 120 mins by LC-MS/MS analysis; type: ADME, organism-based; conditions: 2 h
Procedure, shortened: (§1)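 C57Bl6 mice (n = 6) were given the monotartrate salt i.p. at 10 mg kg⁻¹ (1 mg ml⁻¹ in DMSO/Tween 80/water 1:1:8). Plasma (EDTA) and brain were taken at 30 and 120 min. Brain homogenate was precipitated with acetonitrile, levels were measured by LC-MS/MS, and values were derived by noncompartmental fitting.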

[4] = Cmax in Sprague-Dawley rat at 2 mg/kg, po by LC-MS/MS analysis; type: ADME, organism-based; parameters: dose 2 mg/kg, route oral; conditions: in vivo
Procedure, shortened: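 Male Sprague-Dawley rats (350–400 g) given monotartrate salt as 1 mg ml⁻¹ solution in 10:10:80 DMSO/Tween 80/water, 1 mg kg⁻¹ i.v. or 2 mg kg⁻¹ p.o.; peripheral whole blood sampled at 5, 15, 30 min and 1, 2, 4, 6, 8 h; concentrations by LC-MS/MS.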

[5] = Ratio of drug uptake in C57B16 mouse brain to plasma at 10 mg/kg, ip after 30 mins by LC-MS/MS analysis; type: ADME, organism-based; conditions: 0.5 h; procedure, shortened: as §1
[6] = Volume of distribution at steady state in Sprague-Dawley rat at 1 mg/kg, iv by LC-MS/MS analysis; type: ADME, organism-based; conditions: in vivo
Procedure, shortened: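 Male Sprague-Dawley rats (350–400 g) received the monotartrate salt in 10:10:80 DMSO/Tween 80/water at 1 mg ml⁻¹, 1 mg kg⁻¹ i.v. or 2 mg kg⁻¹ p.o. Peripheral whole blood was sampled at 5, 15 and 30 min and 1, 2, 4, 6 and 8 h after dosing.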

[7] = AUC (0 to infinity) in Sprague-Dawley rat at 2 mg/kg, po by LC-MS/MS analysis; type: ADME, organism-based; parameters: dose 2 mg/kg, time infinity, route oral; conditions: in vivo
Procedure, shortened: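 Male Sprague-Dawley rats (350–400 g) dosed orally as the monotartrate salt, a 1 mg ml⁻¹ solution in 10:10:80 DMSO/Tween 80/water (v/v/v). Peripheral whole blood sampled at 5, 15 and 30 min and 1, 2, 4, 6 and 8 h post-dose. Concentrations measured by LC-MS/MS.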

[8] = Volume of distribution at steady state in C57B16 mouse at 3 mg/kg, iv by LC-MS/MS analysis; type: ADME, organism-based; conditions: in vivo
[9] = Cmax in C57B16 mouse at 10 mg/kg, po by LC-MS/MS analysis; type: ADME, organism-based; parameters: dose 10 mg/kg, route oral; conditions: in vivo
[10] = Cmax in Sprague-Dawley rat at 5 mg/kg, po by LC-MS/MS analysis; type: ADME, organism-based; parameters: dose 5 mg/kg, route oral; conditions: in vivo
[11] = Ratio of drug uptake in Sprague-Dawley rat brain to plasma at 5 mg/kg, po after 1 hr by LC-MS/MS analysis; type: ADME, organism-based
Procedure, shortened: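 Fasted male rats (n = 2) received the monotartrate salt orally at 5 mg kg⁻¹. Plasma, brain and CSF levels were measured 1 h after dosing, and the ratio was taken from mean values.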

[12] = Solubility of the compound at pH 7.4; type: physicochemical; conditions: buffer
[13] = Oral bioavailability in Sprague-Dawley rat at 5 mg/kg by LC-MS/MS analysis; type: ADME, organism-based; conditions: in vivo
[14] = AUCt in Sprague-Dawley rat at 5 mg/kg, po by LC-MS/MS analysis; type: ADME, organism-based; conditions: in vivo
Procedure, shortened: (§2)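 Whole blood (250 μL) drawn via jugular vein cannula, n = 3. The iv route was sampled at 5, 15 and 30 min and 1, 2, 4, 8 and 24 h; the oral route at 15 and 30 min and 1, 2, 4, 8 and 24 h. LC-MS/MS quantitation.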

[15] = AUCt in C57B16 mouse at 10 mg/kg, po by LC-MS/MS analysis; type: ADME, organism-based; conditions: in vivo
[16] = AUCt in C57B16 mouse at 3 mg/kg, iv by LC-MS/MS analysis; type: ADME, organism-based; conditions: in vivo
[17] = Oral bioavailability in C57B16 mouse at 10 mg/kg by LC-MS/MS analysis; type: ADME, organism-based; conditions: in vivo
[18] = AUCt in Sprague-Dawley rat at 1 mg/kg, iv by LC-MS/MS analysis; type: ADME, organism-based; conditions: in vivo; procedure, shortened: as §2

Cc1ccc2nc(N3CCC(NC4CCOCC4)CC3)c(-c3nc(C)no3)cc2c1.O=C(O)C(O)C(O)C(=O)O
F [1]: 20%
AUC [2]: 12740 ng·min/mL
BPR [3]: 3.8
Cmax [4]: 110.16 ng/mL
BPR [5]: 2.9
Vdss [6]: 12.95 L/kg
AUC [7]: 1705 ng·min/mL

CCc1cc(F)c2nc(N3CCC(NC4CCOCC4)CC3)c(-c3nc(C)no3)c(C)c2c1.O=C(O)C(O)C(O)C(=O)O
Vdss [8]: 7.72 L/kg
Cmax [9]: 80.9 ng/mL
Cmax [10]: 39.1 ng/mL
BPR [11]: 2.2
solubility [12]: 74 µM
F [13]: 30.2%
AUCt [14]: 232 ng·h/mL
AUCt [15]: 265 ng·h/mL
Vdss [6]: 13.8 L/kg
AUCt [16]: 725 ng·h/mL
F [17]: 12%
AUCt [18]: 153 ng·h/mL

From ChEMBL document CHEMBL4422661, “Design and Synthesis of a Novel and Selective Kappa Opioid Receptor (KOR) Antagonist (BTRX-335140)” (J Med Chem, 2019)
